ALR H2O2 inh = inhibitors of human sulfhydryl oxidase ALR; purified ALR, DTT oxidation, H2O2 HRP-luminol luminescence; actives 3.8% (n = 290,000); inhibition, % (test concentration not listed);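 active = mean replicate inhibition above about 79%, with every replicate also reaching it, limit read from the data; inconclusive = only one of the two criteria met; inactive = mean below limit and not every replicate reaching it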
Target sequence (P55789 whole entry, looked up): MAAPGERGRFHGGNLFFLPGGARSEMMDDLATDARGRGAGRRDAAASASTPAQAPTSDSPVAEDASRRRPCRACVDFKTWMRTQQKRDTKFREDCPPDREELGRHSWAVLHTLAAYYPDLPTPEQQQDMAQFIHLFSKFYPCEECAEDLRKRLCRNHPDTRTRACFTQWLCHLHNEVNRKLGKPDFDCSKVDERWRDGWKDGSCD
Dyrk1A ADPGlo = inhibitors of rat Dyrk1A kinase. ADP-Glo luminescence, NFATc1 peptide. inhibition, % at 12.5 µM. actives 0.43% (n = 310,000). AID 504441; in the data active = inhibition above about 50%;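 note: plate controls were vehicle with enzyme for no effect and no enzyme for full effect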
CAL PDZ FP-1 = inhibitors of human CAL PDZ peptide binding; purified CAL PDZ, TMR-peptide fluorescence polarization, 1 h; Q9HD26; AID 504414; inhibition, % at 20 µM; actives 0.02% (n = 330,000);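 active = highest replicate inhibition of at least 40%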;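 note: plate controls were DMSO neutral control wells for no effect and unlabeled competitor peptide control wells for full effect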
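System: tagged CAL PDZ domain. Schedule: 1 h room-temperature incubation prior to read. Signal: fluorescence polarization (mP). Measure: percent inhibition from loss of millipolarization.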
CAL PDZ FP-2 = inhibitors of human CAL PDZ peptide binding. Q9HD26. purified CAL PDZ, TMR-peptide fluorescence polarization, 1 h. inhibition, % at 24.9 µM. actives 0.92% (n = 300,000). AID 602252;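 active = mean inhibition of at least 30% with at least half of replicates also reaching 30%; inconclusive = no clear call, values can overlap the other calls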;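 note: 0% = DMSO neutral control and 100% = excess unlabeled competitor peptide PRC23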
Rtt109 Vps75 = C. albicans Rtt109 histone acetyltransferase inhibition. AID 540336. purified Rtt109/Vps75, ThioGlo CoA-SH fluorescence, 4 h. actives 0.16% (n = 330,000). Q5AAJ8. inhibition, % at 34.9 µM;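 active = inhibition of at least 50% in every replicate; inconclusive = best replicate reaches 50% inhibition but some replicates fall short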
Target sequence (Q5AAJ8 whole entry, looked up): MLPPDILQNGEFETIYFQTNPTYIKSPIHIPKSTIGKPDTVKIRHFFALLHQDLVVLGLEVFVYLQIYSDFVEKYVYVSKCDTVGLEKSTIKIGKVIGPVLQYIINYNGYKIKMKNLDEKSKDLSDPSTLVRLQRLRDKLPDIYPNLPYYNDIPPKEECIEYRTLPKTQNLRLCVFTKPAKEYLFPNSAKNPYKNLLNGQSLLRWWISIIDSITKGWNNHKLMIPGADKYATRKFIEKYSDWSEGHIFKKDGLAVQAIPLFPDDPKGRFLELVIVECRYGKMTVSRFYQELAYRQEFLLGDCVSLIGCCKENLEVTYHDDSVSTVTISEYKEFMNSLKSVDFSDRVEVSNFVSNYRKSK
Active calls of the source: *; ? = inconclusive; . = no result shown. Only some compounds are listed: those with a hit (about 4.3% of all), similar ones and a draw of the others.

SMILES	ALR H2O2 inh	Dyrk1A ADPGlo	CAL PDZ FP-1	CAL PDZ FP-2	Rtt109 Vps75
COc1ccc(NC2CCCN(C(=O)CCN3CCCC3=O)C2)cc1OC (centres undefined)	98.9*	3.5	-1.9	4.8	-4.8
CCOc1cc(C(=S)N2CCOCC2)ccc1OC(=O)c1cc(OC)c(OC)c(OC)c1	-13.1	-3.5	0.4	-2.6	-1.7
Cc1cccc(OCC(=O)N(Cc2ccc(N(C)C)cc2)C2CCS(=O)(=O)C2)c1 (centres undefined)	.	.	-1.4	-4.5	4.0
CCOC(=O)N1CCN(c2c(NCCCN(C)c3ccccc3)c(=O)c2=O)CC1	99.2*	-1.8	-1.3	.	1.7
O=C(COC(=O)c1ccc(Cl)nc1)NCCC1=CCCCC1	87.7*	.	-0.4	-1.1	-10.1
Cc1cccc(C)c1NC(=O)CNC(=O)Cn1nc(C)c(C)c(C#N)c1=O	-1.1	-1.9	2.0	-3.7	-7.4
Nc1nc(-c2ccc3c(c2)CCO3)cs1	97.4*	-4.1	-3.0	-1.4	23.2
COC(C[C@@H]1O[C@@H]1[C@@H](O)COCc1ccccc1)OC	.	-5.3	-1.3	-4.0	13.0
CCOc1cc(/C=C2\SC(N)=NC2=O)ccc1O	98.5*	46.7	-2.5	-1.7	1.2
O=C(CNCc1ccccc1)NCCCN1CCCC1=O	-0.6	-6.1	0.0	-0.4	-8.3
CC(Cc1cccnc1)NC(=O)c1ccccc1OC1CCN(S(C)(=O)=O)CC1 (centres undefined)	3.8	-2.9	-1.9	31.0*	7.5
Cc1ccc(C(=O)NC(=S)NNC(=O)c2ccc([N+](=O)[O-])cc2)cc1	98.8*	14.8	-1.4	.	10.3
CC(C)(c1ccc(O)cc1)c1ccc(O)cc1	91.3*	1.3	2.0	-4.0	10.1
Nc1cccc2c1C(=O)N(C(=O)/C=C/c1cccc(F)c1)C2=O	98.4*	-1.0	-0.6	-0.4	-67.2
O=C(CSc1nnc(CNC(=O)c2c(F)cccc2F)o1)Nc1ccc2c(c1)OCO2	98.4*	-3.0	-0.5	9.7	-7.9
COc1cc(C(=O)NCc2nnc(SCC(=O)Nc3c(C)cc(C)cc3C)o2)cc(OC)c1OC	-2.1	-0.3	-0.7	60.1*	0.4
COc1ccc2c(n1)Sc1nc3ccccc3nc1N2	-26.9	-6.6	-2.0	-1.2	-0.8
N#C/C(=C\c1ccc(N2CCOCC2)o1)C(=O)NC1CCCCC1	79.2*	11.1	1.0	-5.5	4.1
CCc1ccc(OCC(O)CN2CCN(c3ccc(OC)cc3)CC2)cc1 (centres undefined)	94.3*	4.1	-0.4	0.7	0.5
O=C(CSCC(=O)N1CCCCC1)OCC(=O)c1c[nH]c2ccccc12	98.3*	-2.0	-0.8	-1.2	-0.7
CCc1cccc2c(/C=N/NC(=O)c3cccc(S(=O)(=O)Nc4ccccc4Cl)c3)c[nH]c12	7.8	5.2	-0.6	-1.1	-3.5
CC(C)Cc1ccc(C(C)C(=O)Nc2ccccc2O)cc1 (centres undefined)	1.2	2.5	-1.7	-2.5	1.7
O=C(CCCc1nc2ccccc2s1)NNC(=O)CCN1CCN(Cc2ccccc2)CC1	-12.0	.	-0.8	6.4	1.4
CCCCOc1cccc(NC(=O)CSc2nccn2C)c1	99.0*	2.8	-0.8	-1.4	-3.9
CCN(CCC#N)c1ccc(/C=N/Nc2nc(C)cc(=O)[nH]2)c(C)c1	98.8*	3.5	0.0	-5.6	-2.2
SMILES	ALR H2O2 inh	Dyrk1A ADPGlo	CAL PDZ FP-1	CAL PDZ FP-2	Rtt109 Vps75
CC1Oc2ccccc2N(CC(=O)N2CCCC2)C1=O (centres undefined)	0.3	0.1	.	-7.5	3.7
Cc1ccc(C(=O)C(C)OC(=O)c2nc(Cl)ccc2Cl)cc1 (centres undefined)	3.1	1.0	-1.0	-10.2	18.1
Cc1cc(Nc2ccccc2)n(-c2ccccc2)n1	97.7*	-5.2	-0.4	0.1	3.1
Cc1ccn2c(NC3CCCCC3)c(C)nc2c1	95.2*	0.8	-0.4	-0.3	-36.3
CCOc1ccc(CN(C)C(=O)[C@H](Cc2ccccc2)NC(=O)OCc2ccccc2)cc1OC	.	-2.5	-1.2	.	13.9
COc1ccc(NC(=O)CSc2nncc3ccccc23)cc1	71.4	-1.6	-0.8	.	-10.1
CSCCC(NC(N)=O)C(=O)NCc1cccc(Cl)c1 (centres undefined)	-1.4	0.3	-2.1	5.9	3.5
CC(C)n1c(CN(C)c2ccccc2)nc2ccccc21	97.3*	9.5	-0.8	0.4	3.3
CC(=O)NC(c1cc(Cl)c2ccccc2c1O)C(C)C (centres undefined)	93.6*	0.7	-1.8	0.5	1.1
O=Cc1ccc2ccc3cccnc3c2n1	0.1	25.6	-0.8	55.0*	7.2
Cn1ccnc1SCc1cccc([N+](=O)[O-])c1	98.4*	-5.6	-1.8	-2.1	-3.7
CCOC(=O)c1c(NC(=O)CSc2nnc(CNc3ccc(Cl)cc3)o2)sc(C)c1C	84.1*	-2.2	-2.7	-0.1	0.1
COc1cccc(Oc2nccc(N(C)C)c2C#N)c1	1.2	0.9	-0.8	3.7	-7.1
COc1cc(/C=N/Nc2nc(C)cc(=O)[nH]2)ccc1O	98.5*	9.5	0.4	2.9	2.5
Cc1ccnc(NC(=O)CSc2ccc3c(c2)OCCO3)c1	27.9	.	0.4	-10.8	-4.5
COc1cc(/C=N/N2C(=O)CSC2=S)cc(Br)c1O	.	-4.1	-8.6	53.3*	13.9
C=COCCNC(=S)N1CCOCCOCCN(C(=S)NCCOC=C)CCOCC1	3.0	.	-0.5	-3.1	1.3
O=C1[C@@H]2Cc3c([nH]c4ccccc34)C(c3ccc(Cl)cc3)N2C(=O)CN1CCO (some centres undefined)	99.0*	-1.9	-0.7	-0.8	-13.5
CC(C)Cn1c(-c2ccncc2)n[nH]c1=S	86.6*	2.1	-0.1	-2.7	-10.5
Cc1cc(C(C)(C)C)nc2[nH]n(-c3ccccc3)c(=O)c12	96.3*	-0.2	-0.3	-1.6	-1.7
CCCCn1c(N)c(N(Cc2ccccc2OC)C(=O)c2cc(CC)c(C)s2)c(=O)[nH]c1=O	-0.3	-4.7	-0.4	-0.5	18.0
COc1cc(/C=N/NC(=O)c2ccc(-n3cccc3)cc2)ccc1O	99.3*	-2.8	-1.7	0.8	-0.3
Cc1ccccc1NC(=O)Cc1c[nH]c2ccccc12	-6.1	-5.6	0.3	6.6	0.8
CC(=O)Nc1ccc(N)cc1	89.4*	.	-4.2	-19.3	23.0
CCC(CO)[n+]1c(C)cc(/C=C2\Sc3ccccc3N2Cc2ccccc2)cc1C (centres undefined)	98.2*	22.6	0.4	0.6	.
CCOC(=O)C1=C(O)/C(=C\c2ccc(OC)c(OC)c2)N=C1C	.	.	1.2	1.5	-4.5
N=c1c2c3c(sc2ncn1Nc1ccccc1)CCC3	5.9	.	.	.	.
COCCNC(=S)Nc1ccc2nc(N3CCCC3)cc(C)c2c1	72.5	6.5	-1.2	-1.6	7.0
C=CCNC(=S)NNc1nc2sc3c(c2c(=O)[nH]1)CC(C)(C)OC3	48.6	-2.5	1.0	-5.1	-1.0

High-throughput results deposited in PubChem BioAssay by Broad Institute.
